Results as given in ChEMBL document CHEMBL5113430, “Evaluation of chromane derivatives: Promising privileged scaffolds for lead discovery within Alzheimer's disease” (Bioorg Med Chem, 2022).
Active and inactive are the calls of the source. The rule behind the calls is not given here.

Tests used:
Acetylcholinesterase [1] = target: T1, Acetylcholinesterase (Electrophorus electricus, UniProt O42275); experiment: Inhibition of electric eel AChE using […] as a substrate and measured for 125 sec by DTNB based Ellman's method
[2] = target: T2, Amine oxidase [flavin-containing] A (Homo sapiens, UniProt P21397); experiment: Inhibition of recombinant MAO-A (unknown origin) expressed in baculovirus infected BTI cells assessed as reduction in 4-hydroxyquinoline level using kynuramine as a substrate at 1 uM incubated for 20 mins by discontinuous fluorimetric assay relative to control
T2 sequence (P21397 whole entry): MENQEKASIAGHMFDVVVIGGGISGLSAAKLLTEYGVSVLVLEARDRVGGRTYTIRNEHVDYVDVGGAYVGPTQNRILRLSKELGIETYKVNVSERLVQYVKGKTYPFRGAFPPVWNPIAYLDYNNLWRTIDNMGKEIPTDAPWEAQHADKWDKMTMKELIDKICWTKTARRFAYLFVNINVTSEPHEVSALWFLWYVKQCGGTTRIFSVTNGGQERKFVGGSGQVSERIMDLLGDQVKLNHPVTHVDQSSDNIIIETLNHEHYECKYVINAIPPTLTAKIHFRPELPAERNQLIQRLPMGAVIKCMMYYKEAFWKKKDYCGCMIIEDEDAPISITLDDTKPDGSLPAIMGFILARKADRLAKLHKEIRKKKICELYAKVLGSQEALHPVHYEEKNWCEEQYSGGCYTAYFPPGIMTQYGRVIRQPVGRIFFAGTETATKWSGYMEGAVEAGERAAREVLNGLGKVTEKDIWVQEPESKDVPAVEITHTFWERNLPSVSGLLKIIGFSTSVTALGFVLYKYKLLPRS
Summary of the method: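 Discontinuous fluorimetric assay with recombinant membrane-bound MAO-A and kynuramine at two-fold KM (KM = 30 μM). Test compound at 1 μM, from a 1 mM DMSO stock. Incubated 20 min at 37 °C, stopped with 2 N NaOH. 4-hydroxyquinoline read at ex 320 nm / em 405 nm. Percent inhibition against no-inhibitor control, mean ± SD of two independent experiments in duplicate.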

[3] = target: T3, Amine oxidase [flavin-containing] B (Homo sapiens, UniProt P27338); experiment: Inhibition of recombinant MAO-B (unknown origin) expressed in baculovirus infected BTI cells assessed as reduction in 4-hydroxyquinoline level using kynuramine as a substrate at 1 uM incubated for 20 mins by discontinuous fluorimetric assay relative to control; conditions: read-out: INH
T3 sequence (P27338 whole entry): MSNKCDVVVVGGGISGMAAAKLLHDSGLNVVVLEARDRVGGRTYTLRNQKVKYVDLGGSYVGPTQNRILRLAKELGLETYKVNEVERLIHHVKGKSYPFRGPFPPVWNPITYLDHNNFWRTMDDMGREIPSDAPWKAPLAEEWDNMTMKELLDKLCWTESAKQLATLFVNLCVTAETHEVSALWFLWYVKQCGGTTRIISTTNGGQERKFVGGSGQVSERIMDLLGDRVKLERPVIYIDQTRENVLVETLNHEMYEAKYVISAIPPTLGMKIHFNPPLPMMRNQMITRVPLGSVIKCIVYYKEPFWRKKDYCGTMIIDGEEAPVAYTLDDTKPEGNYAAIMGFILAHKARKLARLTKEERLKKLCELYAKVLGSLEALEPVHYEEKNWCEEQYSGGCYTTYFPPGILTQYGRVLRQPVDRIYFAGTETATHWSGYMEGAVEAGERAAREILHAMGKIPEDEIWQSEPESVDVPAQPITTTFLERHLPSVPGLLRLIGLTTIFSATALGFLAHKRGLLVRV

Cholinesterase [4] = target: T4, Cholinesterase (Equus caballus, UniProt P81908); experiment: Inhibition of Equine serum BuChE using S-butyrylthiocholine iodide as a substrate and measured for 125 sec by DTNB based Ellman's method
Cholinesterase [5] = target: T4, Cholinesterase; experiment: Inhibition of Equine serum BuChE assessed as inhibitory constants for binding the free enzyme using S-butyrylthiocholine iodide as a substrate by Cornish-Bowden plot analysis
Summary of the method: (§1)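 Equine BuChE, Ellman method: 50 μM phosphate buffer pH 8.0, 0.975 mM DTNB, 1.25% DMSO, 25 °C, read at 405 nm over 125 s. Runs used 5 butyrylthiocholine levels (1/4 to 4 × KM) and 3–4 inhibitor levels giving roughly 30–80% inhibition. KM and Vmax came from nonlinear regression. Mode of inhibition and constants came from Cornish-Bowden plots.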

Cholinesterase [6] = target: T4, Cholinesterase; experiment: Inhibition of Equine serum BuChE assessed as inhibitory constants for binding the enzyme-substrate complex using S-butyrylthiocholine iodide as a substrate by Cornish-Bowden plot analysis; summary of the method: as §1
[7] = target: Cholinesterase (Equus caballus) (UniProt P81908); experiment: Inhibition of equine serum BuChE at 1.47 mM by STD-NMR spectroscopy
Summary of the method: (§2)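 STD-NMR with 5 μM equine BuChE in D2O; ligand stocks of 8.8 and 4.8 mM. Saturation times for buildup curves 0.25–5 s, total experiment time held at 6.5 s. Water suppression at 4.7 ppm, sweep width 20.03 ppm. Blanks checked for direct ligand saturation.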

Acetylcholinesterase [8] = target: T1, Acetylcholinesterase; experiment: Inhibition of electric eel AChE using […] as a substrate and measured upto 180 sec by DTNB based Ellman's method
[9] = target: Cholinesterase (Equus caballus) (UniProt P81908); experiment: Inhibition of equine serum BuChE at 0.8 mM by STD-NMR spectroscopy; summary of the method: as §2
[10] = target: T3, Amine oxidase [flavin-containing] B; experiment: Inhibition of human MAO-B assessed as shielding effect on inhibitor […] at 0.016 mM incubated for 20 min by STD-NMR spectroscopy; conditions: 16 µM
Summary of the method: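 MAO-B incubated with the N-propargyl inhibitor and followed by 1H NMR, with spectra recorded every 5 min. The spectrum of inhibitor alone was compared with the inhibitor–enzyme mixture at 20 min, watching shifts of inhibitor protons, especially the propargyl proton. Ligand-only controls and blanks checked for direct saturation. Water suppression at 4.7 ppm.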

T1 sequence (O42275 whole entry): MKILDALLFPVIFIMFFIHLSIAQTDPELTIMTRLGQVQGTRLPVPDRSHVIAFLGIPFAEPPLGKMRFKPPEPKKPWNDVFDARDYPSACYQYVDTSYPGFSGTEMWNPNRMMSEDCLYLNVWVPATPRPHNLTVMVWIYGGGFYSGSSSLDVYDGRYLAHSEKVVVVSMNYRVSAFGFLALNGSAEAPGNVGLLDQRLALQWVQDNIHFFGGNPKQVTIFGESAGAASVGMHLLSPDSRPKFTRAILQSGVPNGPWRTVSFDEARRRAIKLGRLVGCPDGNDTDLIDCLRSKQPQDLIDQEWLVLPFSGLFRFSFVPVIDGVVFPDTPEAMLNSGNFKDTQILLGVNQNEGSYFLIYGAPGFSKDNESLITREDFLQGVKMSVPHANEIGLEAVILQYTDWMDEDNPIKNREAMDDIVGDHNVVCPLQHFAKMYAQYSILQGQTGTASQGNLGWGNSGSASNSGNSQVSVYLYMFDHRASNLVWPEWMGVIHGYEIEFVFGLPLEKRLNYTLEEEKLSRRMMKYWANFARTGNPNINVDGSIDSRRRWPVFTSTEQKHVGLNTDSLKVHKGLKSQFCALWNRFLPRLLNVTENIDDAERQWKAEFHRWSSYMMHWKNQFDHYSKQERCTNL
T4 sequence (P81908 whole entry): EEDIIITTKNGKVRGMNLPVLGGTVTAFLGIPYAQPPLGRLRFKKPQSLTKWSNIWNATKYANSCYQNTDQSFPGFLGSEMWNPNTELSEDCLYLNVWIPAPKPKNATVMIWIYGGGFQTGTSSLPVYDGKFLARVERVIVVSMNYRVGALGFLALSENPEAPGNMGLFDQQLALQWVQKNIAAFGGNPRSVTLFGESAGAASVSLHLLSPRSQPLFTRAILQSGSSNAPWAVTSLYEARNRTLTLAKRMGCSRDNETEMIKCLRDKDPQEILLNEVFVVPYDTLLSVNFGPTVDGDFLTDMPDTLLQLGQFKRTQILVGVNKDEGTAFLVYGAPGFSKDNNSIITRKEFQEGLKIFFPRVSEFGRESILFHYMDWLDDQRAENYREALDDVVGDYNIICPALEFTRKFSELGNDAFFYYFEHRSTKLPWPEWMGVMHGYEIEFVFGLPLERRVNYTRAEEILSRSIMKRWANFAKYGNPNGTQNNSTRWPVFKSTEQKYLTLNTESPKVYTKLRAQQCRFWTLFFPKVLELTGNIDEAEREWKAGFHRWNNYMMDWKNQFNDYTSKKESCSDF
Sequence of Cholinesterase (Equus caballus) (P81908 whole entry): as above

Row | SMILES | IC50 (Acetylcholinesterase [1]) [µM] | inhibition at 1 µM [2] [%] | inhibition at 1 µM [3] [%] | IC50 (Cholinesterase [4]) [µM] | further results
1 | CCOc1cc(C#N)cc2c1OCC(C)(C)C2=O | > 100 | 20.5 | 4.7 | > 100 | 
2 | CC1(C)COc2c(ccc3cccnc23)C1O (configuration not stated) | > 100 |  |  | 5 | Ki (Cholinesterase [5]): 7.2 µM; Ki (Cholinesterase [6]): 13.7 µM
3 | CC1(C)COc2ccc3ccccc3c2C1N (configuration not stated) |  | 12.5 | 2.7 | 52 | 
4 | CC1(C)COc2cc3ccccc3cc2C1=O | > 100 | 16.4 | 27.7 | 3.1 | 
5 | C#CCN(C)CCCOc1ccc(Cl)cc1Cl [CLORGILINE] |  | 99.8 |  |  | 
6 | CC1(C)COc2ccc(F)cc2C1O (configuration not stated) | > 100 | 16.5 | 8.3 | > 100 | 
7 | Cc1ccc2c(c1)C(N)C(C)(C)CO2 (configuration not stated) |  |  |  | 67 | 
8 | COc1cccc2c1C(O)C(C)(C)CO2 (configuration not stated) | > 100 | 11.5 | 5.3 | > 100 | 
9 | CC1(C)COc2ccccc2C1N (configuration not stated) |  | -3.8 | 3.7 | 38 | 
10 | CC1(C)COc2ccccc2C1O (configuration not stated) | > 100 | 24.3 | 8 | 40 | 
11 | CCOc1cc(C#N)cc2c1OCC(C)(C)C2O (configuration not stated) | > 100 |  |  | 7.3 | 
12 | CC1(C)COc2cc3ccccc3cc2C1N (configuration not stated) |  | 13.3 | 7.5 | 8.9 | Ki (Cholinesterase [5]): 18 µM; Ki (Cholinesterase [6]): 11 µM
13 | C#CCN(Cc1ccccc1)C1c2cccc(OC)c2OCC1(C)C (configuration not stated) |  | 4.3 | 14.7 |  | 
14 | CC1(C)COc2ccc(C#N)cc2C1O (configuration not stated) | > 100 |  |  | 18 | 
15 | CC1(C)COc2cc(F)c(F)cc2C1O (configuration not stated) | > 100 |  |  | 28 | 
16 | CC1(C)COc2ccccc2C1=O | > 100 | 9.7 | 9.2 | 43 | 
17 | C#CCN(Cc1ccccc1)C1c2ccccc2OCC1(C)C (configuration not stated) |  | -10.6 | 2.9 |  | 
18 | Cc1ccc2c(c1)C(O)C(C)(C)CO2 (configuration not stated) | > 100 |  |  | > 100 | 
19 | C#CCNC1c2cccc(OC)c2OCC1(C)C (configuration not stated) |  | 4.6 | 13.8 |  | 

Row | SMILES | IC50 (Acetylcholinesterase [1]) [µM] | inhibition at 1 µM [2] [%] | inhibition at 1 µM [3] [%] | IC50 (Cholinesterase [4]) [µM] | further results
20 | CC1(C)COc2ccc3ccccc3c2C1=O | > 100 | 23.2 | 5.1 | 2.9 | inhibition [7]: Active; Ki (Cholinesterase [5]): 2 µM; Ki (Cholinesterase [6]): 6.7 µM
21 | O=C1CC(OCCCCCSC(=S)N2CCCCC2)Oc2ccccc21 (configuration not stated) |  |  |  |  | IC50 (Acetylcholinesterase [8]): 0.1 µM
22 | COc1cccc2c1OCC(C)(C)C2N (configuration not stated) |  | -0.7 | 4.3 | 7.6 | inhibition [9]: Active; Ki (Cholinesterase [5]): 9 µM; Ki (Cholinesterase [6]): 19.1 µM
23 | COc1cccc2c1OCC(C)(C)C2=O | > 100 |  |  | > 100 | 
24 | CC1(C)COc2ccc(F)cc2C1=O | > 100 |  |  | 33 | 
25 | CC1(C)COc2cc(F)c(F)cc2C1=O | > 100 |  |  | > 100 | 
26 | CC1(C)COc2cc3ccccc3cc2C1O (configuration not stated) | > 100 |  |  | 50 | 
27 | C#CCNC1c2ccccc2OCC1(C)C (configuration not stated) |  |  | 11.6 |  | inhibition (INH) [10]: Active
28 | CC1(C)COc2c(ccc3cccnc23)C1=O | > 100 | 14.8 | 4.8 | 6.4 | 
29 | CC1(C)COc2cc(F)ccc2C1=O | > 100 |  |  | > 100 | 
30 | C[C@H](NCc1ccc(OCc2cccc(F)c2)cc1)C(N)=O [SAFINAMIDE] |  | 1.8 |  |  | 
31 | CC1(C)COc2ncccc2C1=O | > 100 |  |  | > 100 | 
32 | CC1(C)COc2cc(F)ccc2C1O (configuration not stated) | > 100 |  |  | 18 | 
33 | COc1cccc2c1C(=O)C(C)(C)CO2 | > 100 | 12.1 | 5.9 | 12 | 
34 | CC1(C)COc2ccc3ccccc3c2C1O (configuration not stated) | > 100 |  |  | 33 | 
35 | C#CCNC1c2cc(C)ccc2OCC1(C)C (configuration not stated) |  | -9.4 | -6.8 |  | 
36 | CC1(C)COc2c(OC(F)(F)F)cccc2C1=O | > 100 |  |  | 4.3 | 
37 | NC1CCOc2ccccc21 (configuration not stated) |  | -0.7 | 4.8 |  | 
